Measured values as given in ChEMBL document CHEMBL3588803, “Design, synthesis and pharmacology of 1,1-bistrifluoromethylcarbinol derivatives as liver X receptor β-selective agonists” (Bioorg Med Chem Lett, 2015).

Experiments:
[1] = Plasma concentration in CE-2 chow diet-fed golden Syrian hamster at 100 mg/kg, po after 0.5 hrs by HPLC-LC-MS/MS method; assay type: ADME, organism-based, Mesocricetus auratus
Method in brief: (§1)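 Hamsters on chow diet received a single oral dose of 100 mg/kg. Heparin plasma was drawn from a forearm vein at 0.5, 1, 2, 3, 4, 6, 8, 10 and 24 h after dosing. Concentrations of parent drug and its carboxylic acid metabolite were measured in plasma.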

[2] = Plasma concentration in CE-2 chow diet-fed golden Syrian hamster at 100 mg/kg, po after 1 hr by HPLC-LC-MS/MS method; assay type: ADME, organism-based, Mesocricetus auratus; method in brief: as §1
[3] = Plasma concentration in CE-2 chow diet-fed golden Syrian hamster at 100 mg/kg, po after 2 hrs by HPLC-LC-MS/MS method; assay type: ADME, organism-based, Mesocricetus auratus; method in brief: as §1
[4] = Plasma concentration in CE-2 chow diet-fed golden Syrian hamster at 100 mg/kg, po after 4 hrs by HPLC-LC-MS/MS method; assay type: ADME, organism-based, Mesocricetus auratus; method in brief: as §1
[5] = Plasma concentration in CE-2 chow diet-fed golden Syrian hamster at 100 mg/kg, po after 6 hrs by HPLC-LC-MS/MS method; assay type: ADME, organism-based, Mesocricetus auratus; method in brief: as §1
[6] = Plasma concentration in CE-2 chow diet-fed golden Syrian hamster at 100 mg/kg, po after 10 hrs by HPLC-LC-MS/MS method; assay type: ADME, organism-based, Mesocricetus auratus; method in brief: as §1
[7] = Plasma concentration in CE-2 chow diet-fed golden Syrian hamster at 100 mg/kg, po after 24 hrs by HPLC-LC-MS/MS method; assay type: ADME, organism-based, Mesocricetus auratus; method in brief: as §1
[8] = Plasma concentration in CE-2 chow diet-fed golden Syrian hamster assessed as 4-(4-(1,1,1,3,3,3-Hexafluoro-2-hydroxypropan-2-yl)-2,6-di-n-propylphenoxy)-butanoic acid level at 100 mg/kg, po after 0.5 hrs by HPLC-LC-MS/MS method; assay type: ADME, organism-based, Mesocricetus auratus; conditions: in vivo; method in brief: as §1
[9] = Plasma concentration in CE-2 chow diet-fed golden Syrian hamster assessed as 4-(4-(1,1,1,3,3,3-Hexafluoro-2-hydroxypropan-2-yl)-2,6-di-n-propylphenoxy)-butanoic acid level at 100 mg/kg, po after 1 hr by HPLC-LC-MS/MS method; assay type: ADME, organism-based, Mesocricetus auratus; conditions: in vivo; method in brief: as §1
[10] = Plasma concentration in CE-2 chow diet-fed golden Syrian hamster assessed as 4-(4-(1,1,1,3,3,3-Hexafluoro-2-hydroxypropan-2-yl)-2,6-di-n-propylphenoxy)-butanoic acid level at 100 mg/kg, po after 3 hrs by HPLC-LC-MS/MS method; assay type: ADME, organism-based, Mesocricetus auratus; conditions: in vivo; method in brief: as §1
[11] = Plasma concentration in CE-2 chow diet-fed golden Syrian hamster assessed as 4-(4-(1,1,1,3,3,3-Hexafluoro-2-hydroxypropan-2-yl)-2,6-di-n-propylphenoxy)-butanoic acid level at 100 mg/kg, po after 4 hrs by HPLC-LC-MS/MS method; assay type: ADME, organism-based, Mesocricetus auratus; conditions: in vivo; method in brief: as §1
[12] = Plasma concentration in CE-2 chow diet-fed golden Syrian hamster assessed as 4-(4-(1,1,1,3,3,3-Hexafluoro-2-hydroxypropan-2-yl)-2,6-di-n-propylphenoxy)-butanoic acid level at 100 mg/kg, po after 6 hrs by HPLC-LC-MS/MS method; assay type: ADME, organism-based, Mesocricetus auratus; conditions: in vivo; method in brief: as §1
[13] = Plasma concentration in CE-2 chow diet-fed golden Syrian hamster assessed as 4-(4-(1,1,1,3,3,3-Hexafluoro-2-hydroxypropan-2-yl)-2,6-di-n-propylphenoxy)-butanoic acid level at 100 mg/kg, po after 8 hrs by HPLC-LC-MS/MS method; assay type: ADME, organism-based, Mesocricetus auratus; conditions: in vivo; method in brief: as §1
[14] = Plasma concentration in CE-2 chow diet-fed golden Syrian hamster assessed as 4-(4-(1,1,1,3,3,3-Hexafluoro-2-hydroxypropan-2-yl)-2,6-di-n-propylphenoxy)-butanoic acid level at 100 mg/kg, po after 10 hrs by HPLC-LC-MS/MS method; assay type: ADME, organism-based, Mesocricetus auratus; conditions: in vivo; method in brief: as §1
[15] = Plasma concentration in CE-2 chow diet-fed golden Syrian hamster assessed as 4-(4-(1,1,1,3,3,3-Hexafluoro-2-hydroxypropan-2-yl)-2,6-di-n-propylphenoxy)-butanoic acid level at 100 mg/kg, po after 24 hrs by HPLC-LC-MS/MS method; assay type: ADME, organism-based, Mesocricetus auratus; conditions: in vivo; method in brief: as §1
[16] = Cmax in CE-2 chow diet-fed golden Syrian hamster at 100 mg/kg, po after 6 hrs by HPLC-LC-MS/MS method; assay type: ADME, organism-based, Mesocricetus auratus; parameters: dose 100 mg/kg, route oral; conditions: in vivo; method in brief: as §1
Syrian golden hamster = test: Drug metabolism in CE-2 chow diet-fed golden Syrian hamster assessed as 4-(4-(1,1,1,3,3,3-Hexafluoro-2-hydroxypropan-2-yl)-2,6-di-n-propylphenoxy)-butanoic acid formation at 100 mg/kg, po after 0.5 to 24 hrs by HPLC-LC-MS/MS method; assay type: ADME, organism-based, Mesocricetus auratus; conditions: in vivo; method in brief: as §1
Hamster [17] = test: Increase in ABCA1 gene expression in Bio F1B hamster intestine at 10 to 100 mg/kg, po; assay type: functional, organism-based; conditions: Cricetinae
Hamster [18] = test: Increase in ABCA1 gene expression in Bio F1B hamster intestine at 30 mg/kg, po; assay type: functional, Cricetinae
Method in brief: (§2)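 Bio F1B hamsters were fed a high-fat, high-cholesterol diet and dosed orally. Gene expression was measured in intestine (ABCA1, ABCG5, ABCG8) and in peripheral blood (ABCA1).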

Hamster [19] = test: Increase in ABCA1 gene expression in Bio F1B hamster intestine at 100 mg/kg, po; assay type: functional, Cricetinae; method in brief: as §2
Hamster [20] = test: Increase in ABCA1 gene expression in Bio F1B hamster peripheral blood at 10 mg/kg, po; assay type: functional, Cricetinae
Hamster [21] = test: Increase in ABCA1 gene expression in Bio F1B hamster peripheral blood at 100 mg/kg, po; assay type: functional, Cricetinae; method in brief: as §2
Hamster [22] = test: Increase in ABCG5 gene expression in Bio F1B hamster intestine at 10 mg/kg, po; assay type: functional, Cricetinae
Hamster [23] = test: Increase in ABCG5 gene expression in Bio F1B hamster intestine at 30 mg/kg, po; assay type: functional, Cricetinae; method in brief: as §2
Hamster [24] = test: Hypolipidemic effect in Bio F1B hamster fed with high fat and cholesterol diet assessed as total cholesterol level at 10 mg/kg, po relative to control; assay type: functional, Cricetinae
Hamster [25] = test: Hypolipidemic effect in Bio F1B hamster fed with high fat and cholesterol diet assessed as total cholesterol level at 100 mg/kg, po relative to control; assay type: functional, Cricetinae
Hamster [26] = test: Hypolipidemic effect in Bio F1B hamster fed with high fat and cholesterol diet assessed as HDL-cholesterol level at 10 mg/kg, po relative to control; assay type: functional, Cricetinae
Hamster [27] = test: Hypolipidemic effect in Bio F1B hamster fed with high fat and cholesterol diet assessed as HDL-cholesterol level at 30 mg/kg, po relative to control; assay type: functional, Cricetinae
Hamster [28] = test: Hypolipidemic effect in Bio F1B hamster fed with high fat and cholesterol diet assessed as HDL-cholesterol level at 100 mg/kg, po relative to control; assay type: functional, Cricetinae
Hamster [29] = test: Hypolipidemic effect in Bio F1B hamster fed with high fat and cholesterol diet assessed as LDL-cholesterol level at 10 mg/kg, po relative to control; assay type: functional, Cricetinae
Hamster [30] = test: Hypolipidemic effect in Bio F1B hamster fed with high fat and cholesterol diet assessed as LDL-cholesterol level at 100 mg/kg, po relative to control; assay type: functional, Cricetinae
Hamster [31] = test: Effect in lipid profiles in Bio F1B hamster fed with high fat and cholesterol diet assessed as triglyceride level at 30 mg/kg, po relative to control; assay type: organism-based; conditions: cricetinae, in vivo
Hamster [32] = test: Effect in lipid profiles in Bio F1B hamster fed with high fat and cholesterol diet assessed as triglyceride level at 100 mg/kg, po relative to control; assay type: organism-based; conditions: cricetinae, in vivo

CCCc1cc(C(O)(C(F)(F)F)C(F)(F)F)cc(CCC)c1OCCCCN1C(=O)NC(C)(c2ccc(OC(C)C)cc2)C1=O (stereo not drawn)
concentration at 0.5 h [1]: 310 nM
concentration at 1 h [2]: 490 nM
concentration at 2 h [3]: 320 nM
concentration at 4 h [4]: 290 nM
concentration at 6 h [5]: 630 nM
concentration at 10 h [6]: 110 nM
concentration at 24 h [7]: 100 nM
Cp [8]: 52 ng/mL
Cp [9]: 202 ng/mL
Cp [10]: 409 ng/mL
Cp [11]: 529 ng/mL
Cp [12]: 641 ng/mL
Cp [13]: 979 ng/mL
Cp [14]: 560 ng/mL
Cp [15]: 528 ng/mL
Cmax [16]: 600 nM
Drug metabolism (Syrian golden hamster): metabolite_detected
Activity (Hamster [17]): Dose-dependent effect
fold change (FC) (Hamster [18]): 4
fold change (FC) (Hamster [19]): 5.2
fold change (FC) (Hamster [20]): 1
fold change (FC) (Hamster [21]): 1
fold change (FC) (Hamster [22]): 1.2
fold change (FC) (Hamster [23]): 1.5
Activity (Hamster [24]): 87%
Activity (Hamster [25]): 53%
Activity (Hamster [26]): 98%
Activity (Hamster [27]): 92%
Activity (Hamster [28]): 75%
Activity (Hamster [29]): 94%
Activity (Hamster [30]): 45%
Activity (Hamster [31]): 145%
Activity (Hamster [32]): 112%
